The nature of assay [1]: Cytotoxicity against human THLE3 cells assessed as reduction in cell viability after 48 hrs by alamar blue assay. Type of assay: cell-based. Conditions: THLE3, 48 h.
Assay [2] concerns Escherichia coli. As to the kind of experiment: Antibacterial activity against Escherichia coli SM101 assessed as reduction in bacterial growth incubated for 12 hrs by UV-Vis spectrophotometric analysis. Type of assay: functional, organism-based. The following applies: SM101, 12 h.
Assay [3] concerns Enterococcus faecium. As to the kind of experiment: Antibacterial activity against multidrug resistant Enterococcus faecium NCTC 7171 (ATCC 19434) assessed as reduction in bacterial growth incubated for 6 to 8 hrs. Format: functional, organism-based. The procedure, abridged: (§1)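 Broth proliferation assay. S. aureus and MRSA grown in ATCC Medium 18, other pathogens in Brain Heart Infusion. Stagnant incubation at 37°C under breathable seal. OD600 read at mid-log (6-8 h) and corrected with bacteria-free baseline plates. EC50 by variable-slope nonlinear fit, at least triplicate.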

Assay [4] addresses T1, E. coli GroEL/ES (Escherichia coli, UniProt P0A6F5). Kind of assay: Inhibition of Escherichia coli GroEL/GroES using Escherichia coli GroEL expressed in Escherichia coli DH5alpha cells and Escherichia coli GroES expressed in Escherichia coli BL21(DE3) cells assessed as inhibition of denatured pig heart MDH refolding by measuring reduction in NADH production incubated for 60 mins by micro plate reader analysis. The procedure, abridged:
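Denatured MDH (guanidine-HCl/DTT, 30 min RT) bound to GroEL with GroES in Tris pH 7.4, KCl, MgCl2, DTT buffer. 60 min at 37°C, EDTA quench to 100 mM. Refolded MDH activity read with mesoxalate/NADH at 340 nm. Log-averaged IC50 from replicates.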

Assay [5] concerns Klebsiella pneumoniae subsp. pneumoniae. Kind of assay: Antibacterial activity against multidrug resistant Klebsiella pneumoniae subsp. pneumoniae NCTC 9633 (ATCC 13883) assessed as reduction in bacterial growth incubated for 6 to 8 hrs. Format: functional, organism-based. In short, it runs like this:
as §1

The subject of assay [6] is Acinetobacter baumannii. Kind of assay: Antibacterial activity against multidrug resistant Acinetobacter baumannii 2208 (ATCC 19606) assessed as reduction in bacterial growth incubated for 6 to 8 hrs. Format: functional. The procedure, abridged:
as §1

The test system of assay [7] is Escherichia coli. As to the kind of experiment: Antibacterial activity against Escherichia coli DH5alpha assessed as reduction in bacterial growth incubated for 6 to 8 hrs. Type of assay: functional, organism-based. The following applies: DH5[alpha].
Assay [8] concerns the target T2, HSP60/HSP10 (Homo sapiens, UniProt P10809). As to the kind of experiment: Inhibition of human HSP60/HSP10 expressed in Escherichia coli Rosetta2(DE3) cells assessed as reduction in denatured pig heart MDH ATPase activity by malachite green dye based assay.
Assay [9] relates to HEK293. As to the kind of experiment: Cytotoxicity against HEK293 cells assessed as reduction in cell viability after 48 hrs by alamar blue assay. Type of assay: cell-based. The following applies: Homo sapiens, HEK293, 48 h. On the technique in general: Resazurin is reduced to fluorescent resorufin, in cell work by metabolically active cells.
Assay [10] concerns the target T1, E. coli GroEL/ES. As to the kind of experiment: Inhibition of Escherichia coli GroEL/GroES using Escherichia coli GroEL expressed in Escherichia coli DH5alpha cells and Escherichia coli GroES expressed in Escherichia coli BL21(DE3) cells assessed as inhibition of denatured rhodanese refolding by measuring reduction in thiocyanate production incubated for 60 mins by micro plate reader analysis. In short, it runs like this:
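Urea-denatured rhodanese bound to GroEL/GroES in folding buffer containing thiosulfate. After 60 min at 37°C, thiocyanate reaction (KCN, thiosulfate, phosphate) run, then formaldehyde quench and ferric nitrate added. Fe(SCN)3 read at 460 nm after 15 min RT, with protein-free baseline plates.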

Assay [11] concerns the target T2, HSP60/HSP10. As to the kind of experiment: Inhibition of human HSP60/HSP10 expressed in Escherichia coli Rosetta2(DE3) cells assessed as inhibition of denatured pig heart MDH refolding by measuring reduction in NADH production incubated for 60 mins by micro plate reader analysis. The procedure, abridged: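 Pig heart MDH was denatured in guanidine-HCl (dMDH) and complexed with HSP60, then HSP10, in Tris pH 7.4/KCl/MgCl2/DTT buffer. EDTA quench (100 mM final); refolded MDH activity was followed with mesoxalate/NADH at 340 nm.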

Assay [12] deals with Escherichia coli. As to the kind of experiment: Antibacterial activity against acrB-deficient Escherichia coli MC4100 assessed as reduction in bacterial growth incubated for 6 to 8 hrs. Type of assay: functional, organism-based.
Assay [13] deals with Enterobacter cloacae. As to the kind of experiment: Antibacterial activity against multidrug resistant Enterobacter cloacae subsp. cloacae CDC 442-68 (ATCC 13047) assessed as reduction in bacterial growth incubated for 6 to 8 hrs. Type of assay: functional, organism-based. The procedure, abridged: as §1
For assay [14], the system named is Bacillus subtilis. As to the kind of experiment: Antibacterial activity against Bacillus subtilis 168 assessed as reduction in bacterial growth incubated for 6 to 8 hrs. Type of assay: functional, organism-based. The following applies: subsp. subtilis str. 168.
In assay [15] the target is T1, E. coli GroEL/ES. As to the kind of experiment: Inhibition of Escherichia coli GroEL/GroES using Escherichia coli GroEL expressed in Escherichia coli DH5alpha cells and Escherichia coli GroES expressed in Escherichia coli BL21(DE3) cells assessed as reduction in denatured pig heart MDH ATPase activity by malachite green dye based assay.
Assay [16] has as its system Staphylococcus aureus. Kind of assay: Antibacterial activity against methicillin resistant Staphylococcus aureus subsp. aureus HPV107 (ATCC BAA-44) assessed as reduction in bacterial growth incubated for 6 to 8 hrs. Type of assay: functional, organism-based. In short, it runs like this:
as §1

For assay [17], the target named is T1, E. coli GroEL/ES. Kind of assay: Inhibition of Escherichia coli GroEL/GroES using Escherichia coli GroEL expressed in Escherichia coli DH5alpha cells and Escherichia coli GroES expressed in Escherichia coli BL21(DE3) cells assessed as reduction in pig heart native refolded MDH-mediated NADH production by micro plate reader analysis. The procedure, abridged:
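Native MDH counter-screen. GroEL/ES-dMDH refolding run 60 min at 37°C, then EDTA-quenched without compound. IC50 averaged from at least triplicate.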

The test system of assay [18] is Pseudomonas aeruginosa. Kind of assay: Antibacterial activity against multidrug resistant Pseudomonas aeruginosa NCTC 10332 (ATCC 10145) assessed as reduction in bacterial growth incubated for 6 to 8 hrs. Format: functional, organism-based. The procedure, abridged: as §1
The subject of assay [19] is Staphylococcus aureus. As to the kind of experiment: Antibacterial activity against methicillin susceptible Staphylococcus aureus subsp. aureus Seattle 1945 (ATCC 25923) assessed as reduction in bacterial growth incubated for 6 to 8 hrs.
Assay [20] deals with T1, E. coli GroEL/ES. As to the kind of experiment: Inhibition of Escherichia coli GroEL/GroES using Escherichia coli GroEL expressed in Escherichia coli DH5alpha cells and Escherichia coli GroES expressed in Escherichia coli BL21(DE3) cells assessed as reduction in native refolded rhodanese-mediated thiocyanate production by micro plate reader analysis.

The structures appear in SMILES notation.

As usually defined, the EC50 is the concentration at which the effect is half-maximal. In general, IC50 refers to the concentration that gives 50% inhibition.

T2 sequence (P10809 whole entry): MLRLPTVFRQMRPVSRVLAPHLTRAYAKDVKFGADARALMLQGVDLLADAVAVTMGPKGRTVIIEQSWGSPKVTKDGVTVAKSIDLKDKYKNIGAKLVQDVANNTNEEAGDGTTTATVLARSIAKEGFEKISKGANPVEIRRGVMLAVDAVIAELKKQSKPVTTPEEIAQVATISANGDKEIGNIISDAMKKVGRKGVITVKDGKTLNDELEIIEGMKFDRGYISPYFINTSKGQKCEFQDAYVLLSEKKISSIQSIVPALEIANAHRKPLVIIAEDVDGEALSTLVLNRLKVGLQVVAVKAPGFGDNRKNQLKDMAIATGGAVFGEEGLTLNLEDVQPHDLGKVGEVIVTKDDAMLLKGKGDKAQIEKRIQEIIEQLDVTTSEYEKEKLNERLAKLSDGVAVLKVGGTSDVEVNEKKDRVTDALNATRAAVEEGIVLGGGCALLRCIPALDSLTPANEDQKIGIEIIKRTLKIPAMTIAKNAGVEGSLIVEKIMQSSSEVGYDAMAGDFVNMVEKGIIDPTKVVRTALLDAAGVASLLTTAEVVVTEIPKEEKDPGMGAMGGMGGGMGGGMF
T2 sequence (P61604 whole entry, further chain): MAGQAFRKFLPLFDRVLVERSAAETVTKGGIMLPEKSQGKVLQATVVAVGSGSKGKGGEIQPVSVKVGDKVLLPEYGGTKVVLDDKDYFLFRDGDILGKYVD
T1 sequence (P0A6F5 whole entry, looked up): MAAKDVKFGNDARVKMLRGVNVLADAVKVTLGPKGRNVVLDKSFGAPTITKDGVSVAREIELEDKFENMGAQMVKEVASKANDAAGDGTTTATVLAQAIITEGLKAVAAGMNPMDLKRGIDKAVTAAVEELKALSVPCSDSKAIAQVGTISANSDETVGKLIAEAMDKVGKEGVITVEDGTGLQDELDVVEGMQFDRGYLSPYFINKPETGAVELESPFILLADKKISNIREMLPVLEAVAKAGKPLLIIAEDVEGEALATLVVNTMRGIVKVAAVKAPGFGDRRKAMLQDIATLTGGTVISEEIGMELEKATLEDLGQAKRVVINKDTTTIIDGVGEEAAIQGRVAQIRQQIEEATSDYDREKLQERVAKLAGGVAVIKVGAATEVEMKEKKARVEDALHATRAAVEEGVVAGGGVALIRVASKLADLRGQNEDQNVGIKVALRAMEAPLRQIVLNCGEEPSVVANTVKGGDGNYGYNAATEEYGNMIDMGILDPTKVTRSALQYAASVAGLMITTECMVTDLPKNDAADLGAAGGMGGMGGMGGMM

For `CNC(=O)Oc1c(Br)cc2sc(=O)oc2c1Br`, the concentration giving a half-maximal response (EC50) in assay [1], in assay [2], in assay [3], in assay [5], in assay [6] and in [7] was > 100 µM throughout. For the same compound, the concentration giving a half-maximal response (EC50) in assay [9] is > 100 µM; in assay [12], > 100 µM; in assay [13], > 100 µM; in assay [14] it was 43 µM; in assay [16], 74 µM; in assay [18], > 100 µM. Besides, the half-maximal effective concentration (EC50) in [19] worked out at 45 µM. For the same compound, the IC50 is 2.6 µM in [4]; > 250 µM in [8]; 0.89 µM in assay [10]; 1.8 µM in [11]; > 250 µM in assay [15]; > 62.5 µM in [17]. Further, in assay [20], the IC50 was found to be 5.3 µM.
With `O=C(/C=C/c1ccco1)c1ccc(NC(=O)c2cccs2)cc1`, the concentration for a half-maximal effect (EC50) is 34 µM in [1]; > 100 µM in [2]; > 100 µM in assay [3]; > 100 µM in [5]; > 100 µM in assay [6]; > 100 µM in [7]. For the same compound, the concentration for a half-maximal effect (EC50) in [9] is 55 µM; in assay [12] it was > 100 µM; in [13], > 100 µM; in assay [14] it was > 100 µM; in assay [16], 61 µM; in assay [18] it was > 100 µM. The concentration giving a half-maximal response (EC50) in assay [19] was > 100 µM. Also, the concentration for half-maximal inhibition (IC50) is 3.6 µM in [4]; > 250 µM in assay [8]; 2.3 µM in [10]; 8.2 µM in [11]; > 250 µM in assay [15]; > 62.5 µM in assay [17]. Besides, the half-inhibitory concentration (IC50) in assay [20] was > 100 µM.
As for `O=C(/C=C/c1ccc([N+](=O)[O-])cc1)c1ccc(O)c(O)c1`, the EC50 is 9.9 µM in assay [1]; 48 µM in assay [2]; > 100 µM in assay [3]; > 100 µM in assay [5]; > 100 µM in assay [6]; > 100 µM in [7]. The EC50 in [9] was 12 µM; in [12] it was > 100 µM; in assay [13] it was > 100 µM; in [14], > 100 µM; in [16], 40 µM; in [18] it was > 100 µM. Moreover, the EC50 in [19] was found to be 23 µM. Also, the half-inhibitory concentration (IC50) in assay [4] is 1.2 µM; in assay [8], > 250 µM; in assay [10], 0.83 µM; in assay [11], 5.2 µM; in assay [15] it was 216 µM; in assay [17] it was > 62.5 µM. In addition, in assay [20], the IC50 is 12 µM.
In the case of `O=C(/C=C/c1cccc([N+](=O)[O-])c1)c1ccc(NC(=O)c2ccco2)cc1`, the concentration giving a half-maximal response (EC50) in assay [1] is > 100 µM; in assay [2], 76 µM; in [3], > 100 µM; in assay [5] it was > 100 µM; in assay [6], > 100 µM; in [7], > 100 µM. In addition, the EC50 in [9], in [12], in assay [13], in assay [14], in assay [16] and in [18] was > 100 µM throughout. In addition, in assay [19], the EC50 is > 100 µM. Also, the IC50 in assay [4] is 0.93 µM; in assay [8] it was > 250 µM; in assay [10], 1.4 µM; in assay [11], 1.6 µM; in assay [15], 80 µM; in assay [17] it was > 62.5 µM. Further, the half-inhibitory concentration (IC50) in assay [20] is > 100 µM.
With `Cc1ccc(S(=O)(=O)Nc2ccc(-c3nc4ccc(NS(=O)(=O)c5ccc(C)cc5)cc4[nH]3)cc2)cc1`, the half-maximal effective concentration (EC50) is 29 µM in assay [1]; > 100 µM in assay [2]; > 100 µM in [3]; > 100 µM in [5]; > 100 µM in assay [6]; > 100 µM in assay [7]. Further, the concentration giving a half-maximal response (EC50) was 34 µM in assay [9]; > 100 µM in assay [12]; > 100 µM in [13]; > 100 µM in [14]; > 100 µM in [16]; > 100 µM in assay [18]. In addition, the half-maximal effective concentration (EC50) in assay [19] is > 100 µM. The 50% inhibitory concentration (IC50) is 7.5 µM in assay [4]; 106 µM in [8]; 30 µM in [10]; 89 µM in assay [11]; 119 µM in assay [15]; > 62.5 µM in assay [17]. The concentration for half-maximal inhibition (IC50) in [20] was > 100 µM.
As to `O=C(CC1Nc2cccc3cccc(c23)NC1=O)Nc1cccc([N+](=O)[O-])c1` (stereo not given), the concentration giving a half-maximal response (EC50) was 61 µM in assay [1]; 68 µM in [2]; 15 µM in [3]; > 100 µM in [5]; > 100 µM in [6]; > 100 µM in [7]. For the same compound, the EC50 in [9] was 62 µM; in [12], > 100 µM; in assay [13], > 100 µM; in assay [14] it was 72 µM; in assay [16], 54 µM; in assay [18], > 100 µM. Besides, the EC50 in assay [19] is 84 µM. Further, the half-maximal inhibitory concentration (IC50) is 42 µM in [4]; > 250 µM in assay [8]; 11 µM in assay [10]; > 100 µM in assay [11]; 217 µM in assay [15]; > 62.5 µM in assay [17]. For the same compound, the IC50 in assay [20] was determined as 10 µM.
For `O=C1/C(=C/c2ccc(O)c(O)c2)SC(=S)N1c1ccc(O)cc1`, the EC50 in [1] is 16 µM; in [2], 27 µM; in assay [3] it was 90 µM; in assay [5], > 100 µM; in assay [6], 58 µM; in [7], > 100 µM. For the same compound, the EC50 in [9] was 23 µM; in assay [12], 92 µM; in [13], > 100 µM; in assay [14] it was 25 µM; in assay [16], 9.1 µM; in assay [18] it was > 100 µM. Moreover, in assay [19], the EC50 was determined as 14 µM. In addition, the half-inhibitory concentration (IC50) in [4] is 0.69 µM; in [8] it was > 250 µM; in [10] it was 0.58 µM; in assay [11], 4.9 µM; in [15], > 250 µM; in assay [17], > 62.5 µM. Further, the IC50 in assay [20] was 14 µM.

These data come from ChEMBL document CHEMBL3808280, “GroEL/ES inhibitors as potential antibiotics” (Bioorg Med Chem Lett, 2016).
